Screens deposited in PubChem BioAssay by Broad Institute.
Rows were chosen to be rich in hits. Some 0.16% of all compounds tested hit in one or more screens of this group.
GSK3 alpha inh: human GSK-3 alpha kinase inhibition; ADP-Glo luminescence, 60 min; inhibition, % at 10 µM; actives 0.1% (n = 320,000); AID 2650;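 active = more than half of replicates show inhibition above 20%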;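 also: GST-tagged GSK-3 alpha with peptide substrate and 25 µM ATP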
GSK3beta inhib: human GSK3beta kinase inhibition. GST-GSK3beta kinase, ADP-Glo luminescence, 60 min; stronger effect = lower value. activity score (negative = inhibition), % at 10 µM. actives 0.038% (n = 300,000);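 active = more than half of replicate wells score below -50%, meaning over 50% inhibition versus plate controls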
Target sequence (P49841 whole entry, looked up): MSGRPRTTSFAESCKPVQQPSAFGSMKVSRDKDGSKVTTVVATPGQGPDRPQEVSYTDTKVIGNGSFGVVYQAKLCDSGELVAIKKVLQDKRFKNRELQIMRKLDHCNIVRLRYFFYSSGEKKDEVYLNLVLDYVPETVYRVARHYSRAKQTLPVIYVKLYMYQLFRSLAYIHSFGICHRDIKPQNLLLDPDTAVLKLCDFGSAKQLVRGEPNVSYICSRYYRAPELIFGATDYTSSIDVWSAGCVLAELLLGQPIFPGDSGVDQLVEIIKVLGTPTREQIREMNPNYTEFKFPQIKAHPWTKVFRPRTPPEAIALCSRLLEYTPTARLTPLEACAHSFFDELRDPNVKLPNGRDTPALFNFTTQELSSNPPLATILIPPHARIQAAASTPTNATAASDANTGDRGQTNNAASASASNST
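Test system: GST-fused GSK3beta enzyme, cell-free | Quantity: 1.6 ng GST-GSK3beta enzyme per well | Reagent: 25 µM ATP with peptide substrate | Schedule: 60 min enzyme reaction, room temperature | Signal: Luminescent ADP-Glo measurement of ADP formed | Read-out basis: Score relative to plate controls | Control set: DMSO and 20 µM GW8510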
CDK5 inh: CDK5/p35 (human) kinase inhibition; actives 0.01% (n = 330,000); Recombinant CDK5/p35, ADP-Glo luminescence, 60 min; Q00535+Q15078; AID 488839; inhibition, % at 10 µM;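 active = highest replicate inhibition of at least 50% and at least 75% of replicates reaching 50%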
STK33 kinase inh: inhibitors of human STK33 kinase; Q9BYT3; purified STK33, MBP phosphorylation, ADP-Glo luminescence; inhibition, % at 10 µM; actives 0.073% (n = 320,000); AID 2661;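 active = inhibition at or above 25%, using the most active replicate where run in duplicate; inactive = inhibition below 25%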
Each line names hits and unclear results; the compound was inactive in the other large screens.

N#CC(C#N)=Cc1c[nH]c(=O)c(C#N)c1Nc1ccccc1	GSK3 alpha inh 73.9 (no result: CDK5 inh)
COc1cc(/C=N/n2c(C3CCCCC3)n[nH]c2=S)ccc1O	STK33 kinase inh 34.2
O=C(OC[C@H]1O[C@@H](OC(=O)c2cc(O)c(O)c(OC(=O)c3cc(O)c(O)c(O)c3)c2)[C@H](OC(=O)c2cc(O)c(O)c(OC(=O)c3cc(O)c(O)c(O)c3)c2)[C@@H](OC(=O)c2cc(O)c(O)c(OC(=O)c3cc(O)c(O)c(O)c3)c2)[C@@H]1OC(=O)c1cc(O)c(O)c(OC(=O)c2cc(O)c(O)c(O)c2)c1)c1cc(O)c(O)c(OC(=O)c2cc(O)c(O)c(O)c2)c1	GSK3 alpha inh 91.2, STK33 kinase inh 28.4 (no result: GSK3beta inhib, CDK5 inh)
O=c1[nH]c2c(s1)C(c1ccc(O)cc1)C1C3CCC(C3)C1S2 (centres undefined)	GSK3 alpha inh 75.5
COc1cc(/C=N/n2c(-c3cc(C)[nH]n3)n[nH]c2=S)cc(OC)c1OC	none
O=C(NC1CCCCC1)C(c1ccccn1)N(C(=O)c1csnn1)c1ccccc1F (centres undefined)	none
Cc1[nH]nc2c1C(c1ccsc1)C1=C(CC(C)(C)CC1=O)N2 (centres undefined)	GSK3 alpha inh 84.3, GSK3beta inhib -76.5
Oc1ccc(/C=N/NC(=S)N/N=C/c2ccc(O)cc2)cc1	STK33 kinase inh 30.5
O=C(COC(=O)c1cc(S(=O)(=O)N2CCOCC2)ccc1F)Nc1ccc(Cl)cn1	GSK3 alpha inh 51.0 (no result: GSK3beta inhib)
NC(=O)N/N=C/c1c(O)ccc2oc3c(c12)CCCC3	GSK3 alpha inh 85.4, CDK5 inh 90.2, STK33 kinase inh 74.6
Cc1[nH]nc2c1C(c1ccc(O)cc1)C1=C(CC(C)(C)CC1=O)N2 (centres undefined)	GSK3 alpha inh 86.4, GSK3beta inhib -73.7
O=C(Nc1ccncc1)Nc1ccccn1	GSK3 alpha inh 71.7, GSK3beta inhib -62.2
COc1ccc(C2C3=C(CC(C)(C)CC3=O)Nc3n[nH]c(C)c32)cc1 (centres undefined)	none
CCN1CCN(c2cc(C)c3cc(NC(=O)c4ccncc4)ccc3n2)CC1	none
Cc1ccc(-c2onc3ccc(C(=O)/C=C/N(C)C)cc23)cc1	none
COc1ccc(C2=CC3=C(Br)C(=O)C(C)(O)C(=O)C3=CO2)cc1 (centres undefined)	STK33 kinase inh 29.3
Cc1ccoc1C(=O)N1CCN(C(=O)c2occc2C)CC1	none
COc1ccc(CCNC(=O)[C@@H](NC(=O)N2CC(=O)Nc3ccccc32)C(C)C)cc1OC	none
CCN(CC)C(=O)c1cccc(NC(=O)C2CCN(C(=O)c3cccs3)CC2)c1	none (no result: GSK3beta inhib)
CC(C)Oc1ccc(C(=O)NCC(=O)N2CCN(S(=O)(=O)/C=C/c3ccccc3)CC2)cc1	none (no result: GSK3 alpha inh, GSK3beta inhib, STK33 kinase inh)
CC1CCC(NC(=O)CSc2nnnn2C)CC1 (centres undefined)	none (no result: GSK3beta inhib)
CN(C)Cc1c(C(=O)N/N=C/c2ccncc2)nnn1-c1nonc1N	GSK3 alpha inh 63.8
COc1ccc(-n2c(SCC(=O)Nc3ccc(C(=O)O)cc3)nnc2-c2ccccc2)cc1OC	none
O=C1NC(=NCc2ccccc2)S/C1=C/c1ccc(O)cc1	GSK3beta inhib -64.8, STK33 kinase inh 63.8
CCCN(CCC)Cc1c(C(=O)N/N=C/c2ccoc2)nnn1-c1nonc1N	GSK3 alpha inh 71.8, GSK3beta inhib -58.4
Nc1nonc1-n1nnc(C(=O)N/N=C/c2ccc(O)cc2)c1CN1CCCCCC1	GSK3 alpha inh 83.1, GSK3beta inhib -63.9
COc1ccc(CN(C)S(=O)(=O)c2ccc3c(c2)OCCO3)cc1	none
C=CCNc1nc(N)c([N+](=O)[O-])c(N2CCCCCC2)n1	none
COc1ccc2c(c1)-c1c(ssc1=S)C(C)(C)N2	GSK3beta inhib -59.9
Cc1ccc(C2C3=C(CC(C)(C)CC3=O)Nc3[nH]c(=S)[nH]c(=O)c32)cc1 (centres undefined)	none (no result: GSK3 alpha inh)
N#Cc1c(Nc2ccccc2)c(/C=N/N=C/c2ccccc2)c[nH]c1=O	none
O=c1[nH]cnc(O)c1C(c1cccc([N+](=O)[O-])c1)c1c(O)nc[nH]c1=O	none
COc1ccc(N(CC(O)CN2CCOCC2)S(=O)(=O)c2ccccc2)cc1 (centres undefined)	none
O=c1oc2cc(O)ccc2c2c1CCCC2	GSK3 alpha inh 55.9
Cc1ccc(S(=O)(=O)NN=C2C(=O)C3CCC2C3Cl)cc1 (centres undefined)	none (no result: GSK3 alpha inh, GSK3beta inhib, STK33 kinase inh)
CCOc1ccc(-c2cc(CCCC(=O)NCCCOC)no2)cc1	STK33 kinase inh 28.0
CN(C)S(=O)(=O)c1cccc2c1C(=O)c1ccccc1C2=O	none
CN(C)c1cc2c(c(N(C)C)c1)C(=O)c1ccccc1C2=O	STK33 kinase inh 40.2
Cc1cc(O)c(N=Nc2ccc(C(=O)O)cc2)cc1C	none (no result: GSK3 alpha inh, GSK3beta inhib, STK33 kinase inh)
CC(CCC(C)C(C)(C)C)[C@@H]1CC[C@H]2C3C[C@H](OS(O)(=S)=S)[C@H]4C[C@H](OS(O)(=S)=S)[C@@H](OS(O)(=S)=S)C[C@]4(C)[C@H]3CC[C@]12C (some centres undefined) (tested in a mixture with another compound)	CDK5 inh 80.4 (no result: GSK3beta inhib)
O=C(CSc1nnc(-c2ccc(O)cc2)o1)Nc1ccccc1	GSK3 alpha inh 51.7 (no result: GSK3beta inhib)
COc1cccc(C2C3=C(CC(C)(C)CC3=O)Nc3n[nH]c(C)c32)c1 (centres undefined)	GSK3 alpha inh 78.4, GSK3beta inhib -85.7
Cc1cc(NC(=O)CSc2nnc(-c3ccc(O)cc3)o2)no1	none
Cc1c(N=C2NC(=O)/C(=C/c3ccc(O)cc3)S2)c(=O)n(-c2ccccc2)n1C	none
O=[N+]([O-])c1c(-c2cn[nH]c2)n[nH]c1-c1cn[nH]c1	GSK3 alpha inh 66.5
O=C(COC(=O)CCc1ccc(S(=O)(=O)N2CCOCC2)cc1)Nc1ccc(Cl)cn1	none
O=C(NCCn1cccn1)C1CCC(=O)N(CCc2ccccc2)C1 (centres undefined)	none
COc1cccc(-c2onc3ccc(C(=O)/C=C/N(C)C)cc23)c1	STK33 kinase inh 54.2
CCN(CC)Cc1c(C(=O)N/N=C/c2ccncc2)nnn1-c1nonc1N	GSK3 alpha inh 100.8
CCN1CCN(c2cc(C)c3cc(NC(=O)c4ccc(Br)o4)ccc3n2)CC1	STK33 kinase inh 28.8
CN(C)CCCNc1ccc(-c2cc(Nc3cccc(Cl)c3)ncn2)cn1	GSK3beta inhib -85.8
CCOC(=O)c1cnc2ccc(Cl)cc2c1N1CCN(C)CC1	GSK3 alpha inh 64.2
NC(=O)c1cc([N+](=O)[O-])ccc1NCC1CCCCC1	none (no result: GSK3beta inhib)
COc1cccc(/C=N/n2c(C3CCCCC3)n[nH]c2=S)c1O	none
CCOc1ccc(-c2cc(CCCC(=O)N3CCN(c4ccc(OC)cc4)CC3)no2)cc1	none
CCOC(=O)c1cnc2ccc(OCC)cc2c1N1CCN(C)CC1	none (no result: GSK3 alpha inh, STK33 kinase inh)
Cc1csc(C(=O)NCC(=O)NNC(=O)c2cccc(Cl)c2)c1	none
CCN(CC)CCCNc1nc(N)c([N+](=O)[O-])c(N2CCCCCC2)n1	GSK3 alpha inh 53.5
COc1cc(/C=N/n2c(-c3cc(C)[nH]n3)n[nH]c2=S)ccc1O	STK33 kinase inh 30.8
CN(C)Cc1c(C(=O)N/N=C/c2ccoc2)nnn1-c1nonc1N	none
Oc1ccc(/C=N/NC(=S)Nc2cccnc2)cc1	none
